Measurements collected from several papers.
Protocols differ between the studies behind these lines.
Target: Dual specificity protein kinase CLK2 (CLK2, Homo sapiens, UniProt P49760)

| Compound | test | conditions | measurement | value |
| --- | --- | --- | --- | --- |
| CO[C@@H]1[C@H](N(C)C(=O)c2ccccc2)C[C@H]2O[C@]1(C)n1c3ccccc3c3c4c(c5c6ccccc6n2c5c31)C(=O)NC4 | enzyme activity, inhibitor | 1 µM | inhibition | 54% |
| Cc1ccc(NC(=O)c2ccnc(C(F)(F)F)c2)cc1-c1cc(OCCO)nc(N2CCOCC2)c1 | binding | 1 µM | remaining binding | 100% |
| CC(C)S(=O)(=O)c1ccc2nccc(Nc3ccc4sc(C5CCCC5)nc4c3)c2c1 | enzyme activity, inhibitor | 1 µM | activity vs control | 105% |
| C1=C/COCc2cc(ccc2OCCN2CCCC2)Nc2nccc(n2)-c2cccc(c2)COC/1 | binding | 0.1 µM | remaining binding | 47% |
| C#Cc1cc(-c2cc(Nc3nc(N[C@@H](C)c4ccc(F)cn4)ncc3Cl)n[nH]2)ccc1C=O | enzyme activity, inhibitor | 0.2 µM | inhibition | 47.4% |
| Cc1cc(O)c(-c2ccc([C@@H](C)CN(C)C)cc2)c2c1[nH]c(=O)c1sccc12 | enzyme activity, inhibitor | 0.1 µM | inhibition | 8.32% |
| C=CC(=O)N1CCC[C@@H](n2nc(-c3ccc(Oc4ccccc4)cc3)c3c(N)ncnc32)C1 | enzyme activity, inhibitor | 1 µM | inhibition | 2% |
| CCCCC(=O)Nc1ccc(-c2ccc3ncn(CCC)c(=O)c3c2)cn1 | binding, competition with immobilised ligand | 0.5 µM | remaining binding | 100% |
| C[C@H]1CC[C@H](n2c3cnccc3c3cnc(Nc4ccc5c(n4)CCN(C(=O)CO)C5)nc32)CC1 | cell-free assay | 1 µM | remaining signal | 1% |
